In ChEMBL document CHEMBL1123585, “Differential effects of N-terminal modifications on the biological potencies of growth hormone releasing factor analogues with varying chain lengths” (1987):

What was measured:
[1] = target: T1, Growth hormone-releasing hormone receptor (Rattus norvegicus) (UniProt Q02644); experiment: Effect on growth hormone release(GRF) was determined in nembutal-anesthetized rat, at dose of 100 ug/100 g body weight.; assay type: functional
T1 sequence (whole entry): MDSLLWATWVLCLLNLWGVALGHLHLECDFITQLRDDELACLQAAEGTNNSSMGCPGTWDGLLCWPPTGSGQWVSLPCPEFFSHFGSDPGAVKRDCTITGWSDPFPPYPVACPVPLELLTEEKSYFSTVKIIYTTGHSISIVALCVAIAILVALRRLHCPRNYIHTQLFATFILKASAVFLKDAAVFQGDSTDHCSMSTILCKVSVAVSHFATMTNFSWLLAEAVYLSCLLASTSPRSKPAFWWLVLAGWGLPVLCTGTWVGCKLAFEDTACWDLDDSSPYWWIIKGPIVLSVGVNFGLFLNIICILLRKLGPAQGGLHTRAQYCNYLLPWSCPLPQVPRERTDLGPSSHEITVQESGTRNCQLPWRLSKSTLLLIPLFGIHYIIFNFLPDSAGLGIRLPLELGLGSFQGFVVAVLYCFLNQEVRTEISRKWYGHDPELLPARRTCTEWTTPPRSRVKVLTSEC
In short: (§1)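 Male Charles River rats (175-275 g), anesthetized with sodium pentobarbital 6 mg/100 g body weight. Six to nine per group. Peptide or saline given subcutaneously in 0.5 mL, 30 min after anesthetic. Jugular vein blood taken 15 min post-injection. Plasma GH measured by radioimmunoassay and reported as ng/mL, mean ± SEM.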

[2] = target: T1, Growth hormone-releasing hormone receptor (Rattus norvegicus); experiment: In vitro rat pituitary cell growth hormone response was obtained; assay type: functional, cell-based; details: Pituitary gland cell
Rattus norvegicus [3] = experiment: Effect on growth hormone release(GRF) was determined in nembutal-anesthetized rat, at dose of 40 ug/100 g body weight.; assay type: functional, organism-based; in short: as §1
[4] = target: T1, Growth hormone-releasing hormone receptor (Rattus norvegicus); experiment: Tested for the potency of growth hormone (GRF) on subcutaneous administration in anesthetized male Charles River rats; assay type: functional, organism-based
In short: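 Pentobarbital-anesthetized male rats (175-275 g), six to nine per group, received two subcutaneous doses of analogue or of reference GRF(1-29)NH2, in 0.5 mL, 30 min after anesthesia. Plasma GH measured by RIA 15 min later. Potency with 95% confidence limits calculated from a four-point assay design by the Pugsley method.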

Rattus norvegicus [5] = experiment: Effect on growth hormone release(GRF) was determined in nembutal-anesthetized rat, at dose of 0.5 ug/100 g body weight.; assay type: functional, organism-based; in short: as §1
Rattus norvegicus [6] = experiment: Effect on growth hormone release(GRF) was determined in nembutal-anesthetized rat, at dose of 0.2 ug/100 g body weight.; assay type: functional, organism-based; in short: as §1
Rattus norvegicus [7] = species on record: Rattus norvegicus; experiment: In vitro rat pituitary cell growth hormone response to the compound was obtained; assay type: functional, Pituitary gland cell
Rattus norvegicus [8] = experiment: Effect on growth hormone release (GRF) was determined in nembutal-anesthetized rat, at dose of 25 ug/100 g body weight.; assay type: functional, organism-based; in short: as §1
Rattus norvegicus [9] = experiment: Effect on growth hormone release (GRF) was determined in nembutal-anesthetized rat, at dose of 62.5 ug/100 g body weight.; assay type: functional, organism-based; in short: as §1
Rattus norvegicus [10] = experiment: Effect on growth hormone release(GRF) was determined in nembutal-anesthetized rat, at dose of 80 ug/100 g body weight.; assay type: functional, organism-based; in short: as §1
Rattus norvegicus [11] = experiment: Effect on growth hormone release(GRF) was determined in nembutal-anesthetized rat, at dose of 32 ug/100 g body weight.; assay type: functional, organism-based; in short: as §1
Rattus norvegicus [12] = experiment: Effect on growth hormone release(GRF) was determined in nembutal-anesthetized rat, at dose of 125 ug/100 g body weight.; assay type: functional, organism-based; in short: as §1
Rattus norvegicus [13] = experiment: Effect on growth hormone release(GRF) was determined in nembutal-anesthetized rat, at dose of 50 ug/100 g body weight.; assay type: functional, organism-based; in short: as §1
Rattus norvegicus [14] = experiment: Effect on growth hormone release(GRF) was determined in nembutal-anesthetized rat, at dose of 25 ug/100 g body weight.; assay type: functional, organism-based; in short: as §1
Rattus norvegicus [15] = experiment: Effect on growth hormone release(GRF) was determined in nembutal-anesthetized rat, at dose of 10 ug/100 g body weight.; assay type: functional, organism-based; in short: as §1
Rattus norvegicus [16] = experiment: Effect on growth hormone release(GRF) was determined in nembutal-anesthetized rat, at dose of 0.4 ug/100 g body weight.; assay type: functional, organism-based; in short: as §1
Rattus norvegicus [17] = experiment: Effect on growth hormone release(GRF) was determined in nembutal-anesthetized rat, at dose of 1 ug/100 g body weight.; assay type: functional, organism-based; in short: as §1

CC[C@H](C)[C@H](NC(=O)[C@H](C)NC(=O)[C@H](CC(=O)O)NC(=O)[C@@H](C)NC(=O)[C@@H](N)Cc1ccc(O)cc1)C(=O)N[C@@H](Cc1ccccc1)C(=O)N[C@H](C(=O)N[C@@H](CC(N)=O)C(=O)N[C@@H](CO)C(=O)N[C@@H](Cc1ccc(O)cc1)C(=O)N[C@@H](CCCN=C(N)N)C(=O)N[C@@H](CCCCN)C(=O)N[C@H](C(=O)N[C@@H](CC(C)C)C(=O)NCC(=O)N[C@@H](CCC(N)=O)C(=O)N[C@@H](CC(C)C)C(=O)N[C@@H](CO)C(=O)N[C@@H](C)C(=O)N[C@@H](CCCN=C(N)N)C(=O)N[C@@H](CCCCN)C(=O)N[C@@H](CC(C)C)C(=O)N[C@@H](CC(C)C)C(=O)N[C@@H](CCC(N)=O)C(=O)N[C@@H](CC(=O)O)C(=O)N[C@H](C(=O)N[C@@H](CC(C)C)C(N)=O)[C@@H](C)CC)C(C)C)[C@@H](C)O (stereo in doubt; 3)
Plasma GH release [1]: 507 ng/mL | Potency [2]: 0.001% | Plasma GH release (Rattus norvegicus [3]): 741 ng/mL | Potency [4]: < 5%

CC[C@H](C)[C@H](NC(=O)[C@H](C)NC(=O)[C@H](CC(=O)O)NC(=O)[C@@H](C)NC(=O)[C@@H](N)Cc1ccc(O)cc1)C(=O)N[C@@H](Cc1ccccc1)C(=O)N[C@H](C(=O)N[C@@H](CC(N)=O)C(=O)N[C@@H](CO)C(=O)N[C@@H](Cc1ccc(O)cc1)C(=O)N[C@@H](CCCN=C(N)N)C(=O)N[C@@H](CCCCN)C(=O)N[C@H](C(=O)N[C@@H](CC(C)C)C(=O)NCC(=O)N[C@@H](CCC(N)=O)C(=O)N[C@@H](CC(C)C)C(=O)N[C@@H](CO)C(=O)N[C@@H](C)C(=O)N[C@@H](CCCN=C(N)N)C(=O)N[C@@H](CCCCN)C(=O)N[C@@H](CC(C)C)C(=O)N[C@@H](CC(C)C)C(=O)N[C@@H](CCC(N)=O)C(=O)N[C@@H](CC(=O)O)C(=O)N[C@H](C(=O)N[C@@H](CCSC)C(=O)N[C@@H](CO)C(=O)N[C@@H](CCCN=C(N)N)C(N)=O)[C@@H](C)CC)C(C)C)[C@@H](C)O
Plasma GH release (Rattus norvegicus [5]): 2180 ng/mL | Plasma GH release (Rattus norvegicus [6]): 1210 ng/mL | Potency (Rattus norvegicus [7]): 5340% | Potency [4]: 4450%

H-YADAIFTNSYRKVLGQLSARKLLQDILSR-NH2
Plasma GH release (Rattus norvegicus [8]): 1410 ng/mL | Potency [2]: 2% | Potency [4]: 57% | Plasma GH release (Rattus norvegicus [9]): 1720 ng/mL

CC[C@H](C)[C@H](NC(=O)[C@H](C)NC(=O)[C@H](CC(=O)O)NC(=O)[C@@H](C)NC(=O)[C@@H](N)Cc1ccc(O)cc1)C(=O)N[C@@H](Cc1ccccc1)C(=O)N[C@H](C(=O)N[C@@H](CC(N)=O)C(=O)N[C@@H](CO)C(=O)N[C@@H](Cc1ccc(O)cc1)C(=O)N[C@@H](CCCN=C(N)N)C(=O)N[C@@H](CCCCN)C(=O)N[C@H](C(=O)N[C@@H](CC(C)C)C(=O)NCC(=O)N[C@@H](CCC(N)=O)C(=O)N[C@@H](CC(C)C)C(=O)N[C@@H](CO)C(=O)N[C@@H](C)C(=O)N[C@@H](CCCN=C(N)N)C(=O)N[C@@H](CCCCN)C(=O)N[C@@H](CC(C)C)C(=O)N[C@@H](CC(C)C)C(=O)N[C@@H](CCC(N)=O)C(N)=O)C(C)C)[C@@H](C)O
Plasma GH release (Rattus norvegicus [10]): 1370 ng/mL | Plasma GH release (Rattus norvegicus [11]): 499 ng/mL | Potency [2]: 0.004% | Potency [4]: 16%

CC[C@H](C)[C@H](NC(=O)[C@H](C)NC(=O)[C@H](CC(=O)O)NC(=O)[C@H](C)NC(=O)[C@@H](N)Cc1ccc(O)cc1)C(=O)N[C@@H](Cc1ccccc1)C(=O)N[C@H](C(=O)N[C@@H](CC(N)=O)C(=O)N[C@@H](CO)C(=O)N[C@@H](Cc1ccc(O)cc1)C(=O)N[C@@H](CCCN=C(N)N)C(=O)N[C@@H](CCCCN)C(=O)N[C@H](C(=O)N[C@@H](CC(C)C)C(=O)NCC(=O)N[C@@H](CCC(N)=O)C(=O)N[C@@H](CC(C)C)C(=O)N[C@@H](CO)C(=O)N[C@@H](C)C(=O)N[C@@H](CCCN=C(N)N)C(=O)N[C@@H](CCCCN)C(=O)N[C@@H](CC(C)C)C(=O)N[C@@H](CC(C)C)C(=O)N[C@@H](CCCN=C(N)N)C(N)=O)C(C)C)[C@@H](C)O
Plasma GH release [1]: 406 ng/mL | Plasma GH release (Rattus norvegicus [3]): 392 ng/mL | Potency [4]: < 1%

CC[C@H](C)[C@H](NC(=O)[C@H](C)NC(=O)[C@H](CC(=O)O)NC(=O)[C@@H](C)NC(=O)[C@@H](N)Cc1ccc(O)cc1)C(=O)N[C@@H](Cc1ccccc1)C(=O)N[C@H](C(=O)N[C@@H](CC(N)=O)C(=O)N[C@@H](CO)C(=O)N[C@@H](Cc1ccc(O)cc1)C(=O)N[C@@H](CCCN=C(N)N)C(=O)N[C@@H](CCCCN)C(=O)N[C@H](C(=O)N[C@@H](CC(C)C)C(=O)NCC(=O)N[C@@H](CCC(N)=O)C(=O)N[C@@H](CC(C)C)C(=O)N[C@@H](CO)C(=O)N[C@@H](C)C(=O)N[C@@H](CCCN=C(N)N)C(=O)N[C@@H](CCCCN)C(=O)N[C@@H](CC(C)C)C(=O)N[C@@H](CC(C)C)C(=O)N[C@@H](CCCN=C(N)N)C(N)=O)C(C)C)[C@@H](C)O
Plasma GH release (Rattus norvegicus [12]): 2790 ng/mL | Plasma GH release (Rattus norvegicus [13]): 1020 ng/mL | Potency [4]: 20%

CC[C@H](C)[C@H](NC(=O)[C@H](C)NC(=O)[C@H](CC(=O)O)NC(=O)[C@H](C)NC(=O)[C@@H](N)Cc1ccc(O)cc1)C(=O)N[C@@H](Cc1ccccc1)C(=O)N[C@H](C(=O)N[C@@H](CC(N)=O)C(=O)N[C@@H](CO)C(=O)N[C@@H](Cc1ccc(O)cc1)C(=O)N[C@@H](CCCN=C(N)N)C(=O)N[C@@H](CCCCN)C(=O)N[C@H](C(=O)N[C@@H](CC(C)C)C(=O)NCC(=O)N[C@@H](CCC(N)=O)C(=O)N[C@@H](CC(C)C)C(=O)N[C@@H](CO)C(=O)N[C@@H](C)C(=O)N[C@@H](CCCN=C(N)N)C(=O)N[C@@H](CCCCN)C(=O)N[C@@H](CC(C)C)C(=O)N[C@@H](CC(C)C)C(=O)N[C@@H](CCC(N)=O)C(=O)N[C@@H](CC(=O)O)C(=O)N[C@H](C(=O)N[C@@H](CCSC)C(=O)N[C@@H](CO)C(=O)N[C@@H](CCCN=C(N)N)C(N)=O)[C@@H](C)CC)C(C)C)[C@@H](C)O
Plasma GH release (Rattus norvegicus [14]): 2570 ng/mL | Potency [2]: 100% | Plasma GH release (Rattus norvegicus [15]): 1180 ng/mL | Potency [4]: 100%

CC[C@H](C)[C@H](NC(=O)[C@H](C)NC(=O)[C@H](CC(=O)O)NC(=O)[C@@H](C)N(C)C(=O)[C@@H](N)Cc1ccc(O)cc1)C(=O)N[C@@H](Cc1ccccc1)C(=O)N[C@H](C(=O)N[C@@H](CC(N)=O)C(=O)N[C@@H](CO)C(=O)N[C@@H](Cc1ccc(O)cc1)C(=O)N[C@@H](CCCN=C(N)N)C(=O)N[C@@H](CCCCN)C(=O)N[C@H](C(=O)N[C@@H](CC(C)C)C(=O)NCC(=O)N[C@@H](CCC(N)=O)C(=O)N[C@@H](CC(C)C)C(=O)N[C@@H](CO)C(=O)N[C@@H](C)C(=O)N[C@@H](CCCN=C(N)N)C(=O)N[C@@H](CCCCN)C(=O)N[C@@H](CC(C)C)C(=O)N[C@@H](CC(C)C)C(=O)N[C@@H](CCC(N)=O)C(=O)N[C@@H](CC(=O)O)C(=O)N[C@H](C(=O)N[C@@H](CCSC)C(=O)N[C@@H](CO)C(=O)N[C@@H](CCCN=C(N)N)C(N)=O)[C@@H](C)CC)C(C)C)[C@@H](C)O
Plasma GH release (Rattus norvegicus [16]): 761 ng/mL | Plasma GH release (Rattus norvegicus [17]): 1720 ng/mL | Potency [4]: 1630%
